Laboratory results published in ChEMBL document CHEMBL5252603, “Discovery of 2-aminoquinolone acid derivatives as potent inhibitors of SARS-CoV-2” (Bioorg Med Chem Lett, 2023).

How the values were obtained:
Vero = assay: Cytotoxicity against african green monkey Vero cells; assay type: toxicity, cell-based; conditions: chlorocebus sabaeus
How it was run: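 Uninfected Vero cells were tested in parallel with the antiviral immunocytochemistry assay. CC50 was derived from at least two independent experiments.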

[1] = Selectivity index, ratio of CC50 for african green monkey Vero cells to EC50 for Severe acute respiratory syndrome coronavirus 2; assay type: toxicity; conditions: read-out: Ratio CC50/EC50
SARS-CoV-2 = assay: Antiviral activity against Severe acute respiratory syndrome coronavirus 2 infected in Vero cells; assay type: functional, organism-based; conditions: Severe acute respiratory syndrome coronavirus 2, Vero
[2] = Microsomal stability in human liver microsomes assessed as compound remaining after 30 mins in presence of NADPH; assay type: ADME, Microsome; conditions: read-out: Stability
NIH3T3 = assay: Cytotoxicity against mouse NIH3T3 cells; assay type: toxicity, cell-based
How it was run: (§1)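 Cell viability was measured by the EZ-Cytox assay, with CC50 as the read-out. Cell lines: HFL-1, human embryonic lung; L929, mouse fibroblast; NIH 3T3, mouse embryonic fibroblast; CHO-K1, Chinese hamster ovary.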

CYP2C19 = CYP2C19 (Homo sapiens, UniProt P33261); assay: Inhibition of human CYP2C19 at 10 uM relative to control; assay type: ADME
Sequence of CYP2C19 (P33261 whole entry): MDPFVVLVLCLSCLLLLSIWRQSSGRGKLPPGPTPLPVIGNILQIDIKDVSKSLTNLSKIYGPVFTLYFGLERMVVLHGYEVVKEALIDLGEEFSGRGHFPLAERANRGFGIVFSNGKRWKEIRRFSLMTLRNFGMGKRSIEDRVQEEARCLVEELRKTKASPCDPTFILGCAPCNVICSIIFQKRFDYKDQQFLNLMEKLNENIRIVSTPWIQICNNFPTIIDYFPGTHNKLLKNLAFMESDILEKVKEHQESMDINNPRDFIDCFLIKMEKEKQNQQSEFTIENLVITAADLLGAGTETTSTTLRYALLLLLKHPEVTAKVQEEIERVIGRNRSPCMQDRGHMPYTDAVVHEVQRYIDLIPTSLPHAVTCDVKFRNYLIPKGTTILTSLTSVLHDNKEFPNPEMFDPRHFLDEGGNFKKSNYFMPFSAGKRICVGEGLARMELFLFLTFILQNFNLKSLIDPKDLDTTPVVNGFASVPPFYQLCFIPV

CYP2D6 = CYP2D6 (Homo sapiens, UniProt P10635); assay: Inhibition of human CYP2D6 at 10 uM relative to control; assay type: ADME
Sequence of CYP2D6 (P10635 whole entry): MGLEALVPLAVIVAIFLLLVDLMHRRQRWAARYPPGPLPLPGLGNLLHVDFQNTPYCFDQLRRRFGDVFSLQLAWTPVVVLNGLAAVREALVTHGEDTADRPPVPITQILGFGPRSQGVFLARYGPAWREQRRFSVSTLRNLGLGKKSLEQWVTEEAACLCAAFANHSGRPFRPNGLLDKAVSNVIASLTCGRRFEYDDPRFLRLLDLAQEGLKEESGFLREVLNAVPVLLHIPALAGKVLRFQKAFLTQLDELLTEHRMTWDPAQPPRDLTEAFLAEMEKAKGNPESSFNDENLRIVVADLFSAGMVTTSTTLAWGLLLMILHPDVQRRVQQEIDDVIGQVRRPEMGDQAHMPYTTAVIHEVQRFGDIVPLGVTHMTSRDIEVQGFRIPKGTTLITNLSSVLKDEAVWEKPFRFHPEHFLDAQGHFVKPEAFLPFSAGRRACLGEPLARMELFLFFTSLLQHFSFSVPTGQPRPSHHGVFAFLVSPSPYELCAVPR

[3] = Microsomal stability in mouse liver microsomes assessed as compound remaining after 30 mins in presence of NADPH; assay type: ADME, Microsome; conditions: read-out: Stability
[4] = Microsomal stability in rat liver microsomes assessed as compound remaining after 30 mins in presence of NADPH; assay type: ADME, Microsome; conditions: read-out: Stability
HFL1 = assay: Cytotoxicity against human HFL1 cells; assay type: toxicity, cell-based; how it was run: as §1
CYP2C9 = CYP2C9 (Homo sapiens, UniProt P11712); assay: Inhibition of human CYP2C9 at 10 uM relative to control; assay type: ADME
Sequence of CYP2C9 (P11712 whole entry): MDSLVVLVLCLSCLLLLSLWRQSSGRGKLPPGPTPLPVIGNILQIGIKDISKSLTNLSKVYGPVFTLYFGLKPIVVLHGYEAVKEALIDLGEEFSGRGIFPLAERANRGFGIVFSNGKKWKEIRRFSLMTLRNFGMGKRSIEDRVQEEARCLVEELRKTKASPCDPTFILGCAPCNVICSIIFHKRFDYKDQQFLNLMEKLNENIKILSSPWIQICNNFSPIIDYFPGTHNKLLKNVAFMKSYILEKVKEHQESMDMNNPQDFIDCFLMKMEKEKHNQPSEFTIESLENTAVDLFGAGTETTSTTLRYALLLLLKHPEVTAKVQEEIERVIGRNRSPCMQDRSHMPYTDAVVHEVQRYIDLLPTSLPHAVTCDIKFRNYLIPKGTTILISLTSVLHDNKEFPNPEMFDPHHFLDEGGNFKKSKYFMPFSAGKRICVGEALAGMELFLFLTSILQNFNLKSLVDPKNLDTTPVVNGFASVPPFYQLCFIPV

L929 = assay: Cytotoxicity against mouse L929 cells; assay type: toxicity, cell-based; how it was run: as §1
CYP1A2 = target: T1, CYP1A2 (Homo sapiens, UniProt P05177); assay: Inhibition of human CYP1A2 at 10 uM relative to control; assay type: ADME
T1 sequence (P05177 whole entry): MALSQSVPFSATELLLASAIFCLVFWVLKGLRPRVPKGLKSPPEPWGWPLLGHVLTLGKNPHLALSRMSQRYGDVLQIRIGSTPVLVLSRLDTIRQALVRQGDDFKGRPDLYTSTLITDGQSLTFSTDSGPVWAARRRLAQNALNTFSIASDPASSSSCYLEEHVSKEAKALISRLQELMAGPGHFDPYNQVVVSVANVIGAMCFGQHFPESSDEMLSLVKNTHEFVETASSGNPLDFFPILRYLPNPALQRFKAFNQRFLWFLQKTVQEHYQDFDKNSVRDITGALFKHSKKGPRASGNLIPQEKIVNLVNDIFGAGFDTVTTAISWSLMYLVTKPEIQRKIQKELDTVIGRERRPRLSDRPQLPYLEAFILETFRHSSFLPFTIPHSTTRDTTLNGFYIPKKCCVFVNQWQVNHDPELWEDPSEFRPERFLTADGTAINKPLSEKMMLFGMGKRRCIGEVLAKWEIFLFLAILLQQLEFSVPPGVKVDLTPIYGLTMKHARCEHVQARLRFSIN

[5] = target: Voltage-gated inwardly rectifying potassium channel KCNH2 (Homo sapiens, UniProt Q12809); assay: Binding affinity to human ERG; assay type: toxicity
Sequence of Voltage-gated inwardly rectifying potassium channel KCNH2 (Q12809 whole entry): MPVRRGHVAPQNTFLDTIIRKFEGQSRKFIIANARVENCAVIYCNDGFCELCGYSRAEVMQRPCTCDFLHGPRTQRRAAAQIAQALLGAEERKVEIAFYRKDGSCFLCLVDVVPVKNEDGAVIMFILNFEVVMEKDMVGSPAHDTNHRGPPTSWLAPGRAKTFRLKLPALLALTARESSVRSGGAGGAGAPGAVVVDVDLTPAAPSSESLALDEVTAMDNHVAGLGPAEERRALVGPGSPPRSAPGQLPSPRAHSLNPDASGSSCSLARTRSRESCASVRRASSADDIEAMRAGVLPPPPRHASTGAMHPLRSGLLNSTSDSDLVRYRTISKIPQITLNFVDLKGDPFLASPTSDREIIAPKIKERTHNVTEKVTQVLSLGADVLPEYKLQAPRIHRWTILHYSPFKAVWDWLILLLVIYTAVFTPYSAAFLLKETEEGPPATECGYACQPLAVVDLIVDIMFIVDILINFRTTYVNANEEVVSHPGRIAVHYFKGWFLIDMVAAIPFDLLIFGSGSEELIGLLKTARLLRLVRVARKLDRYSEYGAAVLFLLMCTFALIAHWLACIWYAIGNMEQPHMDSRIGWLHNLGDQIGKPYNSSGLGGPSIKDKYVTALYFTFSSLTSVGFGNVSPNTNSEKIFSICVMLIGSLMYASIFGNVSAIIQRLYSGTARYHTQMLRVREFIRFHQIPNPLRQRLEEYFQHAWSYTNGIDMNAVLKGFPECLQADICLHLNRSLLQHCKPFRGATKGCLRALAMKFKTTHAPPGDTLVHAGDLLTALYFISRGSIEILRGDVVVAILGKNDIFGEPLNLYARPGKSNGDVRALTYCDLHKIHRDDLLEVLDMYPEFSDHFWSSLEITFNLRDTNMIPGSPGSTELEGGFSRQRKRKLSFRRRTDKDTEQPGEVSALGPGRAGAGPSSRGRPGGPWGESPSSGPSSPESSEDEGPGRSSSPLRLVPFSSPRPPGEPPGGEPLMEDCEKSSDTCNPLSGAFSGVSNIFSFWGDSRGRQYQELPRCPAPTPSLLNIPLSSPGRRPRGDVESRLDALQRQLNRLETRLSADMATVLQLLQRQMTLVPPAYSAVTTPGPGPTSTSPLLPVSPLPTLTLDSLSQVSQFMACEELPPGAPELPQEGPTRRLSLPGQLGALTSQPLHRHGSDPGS
How it was run: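 hERG fluorescence polarization ligand-binding assay; IC50 read-out.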

CHO-K1 = assay: Cytotoxicity against CHO-K1 cells; assay type: toxicity, cell-based, Cricetulus griseus; conditions: chinese hamster; how it was run: as §1
CYP3A4 = CYP3A4 (Homo sapiens, UniProt P08684); assay: Inhibition of human CYP3A4 at 10 uM relative to control; assay type: ADME
Sequence of CYP3A4 (P08684 whole entry): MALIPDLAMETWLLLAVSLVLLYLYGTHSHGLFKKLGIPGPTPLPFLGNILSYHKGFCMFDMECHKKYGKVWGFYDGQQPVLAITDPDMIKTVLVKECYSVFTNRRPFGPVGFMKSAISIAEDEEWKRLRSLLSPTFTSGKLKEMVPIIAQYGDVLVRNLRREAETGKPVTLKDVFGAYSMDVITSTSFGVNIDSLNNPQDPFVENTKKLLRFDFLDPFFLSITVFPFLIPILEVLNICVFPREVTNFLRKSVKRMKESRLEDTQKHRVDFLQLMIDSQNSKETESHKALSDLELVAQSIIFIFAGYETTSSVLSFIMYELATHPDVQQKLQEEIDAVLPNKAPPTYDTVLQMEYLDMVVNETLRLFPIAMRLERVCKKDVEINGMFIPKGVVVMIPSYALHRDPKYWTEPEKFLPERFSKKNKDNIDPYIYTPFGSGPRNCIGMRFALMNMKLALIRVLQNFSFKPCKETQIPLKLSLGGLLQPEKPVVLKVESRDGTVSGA

[6] = Microsomal stability in dog liver microsomes assessed as compound remaining after 30 mins in presence of NADPH; assay type: ADME, Canis lupus familiaris, Microsome; conditions: read-out: Stability

| SMILES | CC50 (Vero) [µM] | selectivity ratio [1] | EC50 (SARS-CoV-2) [µM] | further results |
| --- | --- | --- | --- | --- |
| CCC(CC)COC(=O)[C@H](C)N[P@](=O)(OC[C@H]1O[C@@](C#N)(c2ccc3c(N)ncnn23)[C@H](O)[C@@H]1O)Oc1ccccc1 | > 25 |  |  |  |
| CC(C)(C)[C@H](NC(=O)C(F)(F)F)C(=O)N1C[C@H]2[C@@H]([C@H]1C(=O)N[C@H](C#N)C[C@@H]1CCNC1=O)C2(C)C | > 25 |  |  |  |
| COC(=O)c1c([S+](C)[O-])[nH]c2cc(Cl)ccc2c1=O (stereo not drawn) | 12 | 1.3 | 9.4 |  |
| CN(C)CCCNc1[nH]c2cc(Cl)ccc2c(=O)c1C(=O)O | > 25 | 1 | > 25 |  |
| O=C(O)c1c(Nc2cccc(F)c2)[nH]c2cc(Cl)ccc2c1=O | > 25 | 16 | 1.5 | remaining at 0.5 h [2]: 62%; CC50 (NIH3T3): 67 µM; inhibition at 10 µM (CYP2C19): 9%; inhibition at 10 µM (CYP2D6): 3%; remaining at 0.5 h [3]: 24%; remaining at 0.5 h [4]: 14%; CC50 (HFL1): 48 µM; inhibition at 10 µM (CYP2C9): 59%; CC50 (L929): > 100 µM; inhibition at 10 µM (CYP1A2): 72%; IC50 [5]: > 100 µM; CC50 (CHO-K1): 55 µM; inhibition at 10 µM (CYP3A4): < 1%; remaining at 0.5 h [6]: 65% |
| O=C(O)c1c(Nc2cccc(F)c2)[nH]c2ccccc2c1=O | > 25 | 6.2 | 4 |  |
| O=C(O)c1c(Nc2cccc(F)c2)[nH]c2ccc(Cl)cc2c1=O | > 25 | 17 | 1.5 |  |
| O=c1cc(Nc2cccc(F)c2)[nH]c2cc(F)c(F)cc12 | > 25 | 1 | > 25 |  |
| COC(=O)c1c([S+](C)[O-])[nH]c2ccccc2c1=O (stereo not drawn) | > 25 | 1.9 | 13.4 |  |
| COc1ccc2[nH]c(Nc3cccc(F)c3)c(C(=O)O)c(=O)c2c1 | > 25 | 7.6 | 3.3 |  |
| CNC(=O)c1c(Nc2cccc(F)c2)[nH]c2cc(Cl)ccc2c1=O | > 25 | 3.2 | 7.9 |  |
| O=C(O)c1c(Nc2ccc(F)cc2)[nH]c2ccc(Cl)cc2c1=O | > 25 | 8.9 | 2.8 |  |
| O=C(O)c1c(Nc2cccc(F)c2)[nH]c2cc(F)c(F)cc2c1=O | > 25 | 7.5 | 3.3 |  |
| O=C(O)c1c(Nc2ccc(F)cc2)[nH]c2cc(F)c(F)cc2c1=O | > 25 | 7.2 | 3.5 |  |
| O=C(O)c1c(NC2CCCCC2)[nH]c2cc(Cl)ccc2c1=O | > 25 | 5.7 | 4.4 |  |
| CCN(CC)CCCC(C)Nc1ccnc2cc(Cl)ccc12 (stereo not drawn) [CHLOROQUINE] | > 25 | 3 | 8.2 |  |
